Source: ChEMBL document CHEMBL3414523, “FimH antagonists: bioisosteres to improve the in vitro and in vivo PK/PD profile” (J Med Chem, 2015)
Values after ≈ are worked out from the molar mass of the structure shown.

Tests used:
[1] = Apparent permeability across basolateral to apical side in human Caco2 cells by LC/MS analysis; conditions: Caco-2
physchem [2] = conditions: octanol/water, pH 7.4
[3] = Apparent permeability across apical to basolateral side in human Caco2 cells by LC/MS analysis; conditions: Caco-2
physchem [4] = conditions: buffer, pH 3
[5] = Dissociation constant, pKa of the compound by NMR spectroscopy; format: physicochemical
physchem [6] = conditions: buffer, pH 7.4
[7] = Displacement of fluorescently labeled 3'-chloro-N-(2-(3-(3',6'-dihydroxy-3-oxo-3H-spiro[isobenzofuran-1,9'-xanthene]-5-yl)thioureido)ethyl)-4'-((2R,3S,4S,5S,6R)-3,4,5-trihydroxy-6-(hydroxymethyl)tetrahydro-2H-pyran-2-yloxy)biphenyl-4-carboxamide from Escherichia coli recombinant 6-His-tagged FimH CRD expressed in Escherichia coli HM125 after 24 hrs by fluorescence polarization assay
In short: (§1)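 Competitive fluorescence polarization with His6-tagged FimH CRD (thrombin cleavage site) and fixed fluorescent reporter ligand, 24 h incubation to reach equilibrium; polarized excitation 485 nm, emission 528 nm on a plate reader. IC50 from four-parameter nonlinear least-squares fit, converted to KD by a modified Cheng–Prusoff equation accounting for ligand depletion.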

[8] = Plasma protein binding in human by equilibrium dialysis method; format: ADME, cell-free; conditions: read-out: PPB (converted)
[9] = Displacement of n-heptyl 2-deoxy-alpha-D-mannopyranoside from Escherichia coli recombinant 6-His-tagged FimH CRD expressed in Escherichia coli HM125 after 20 mins by isothermal titration calorimetry
[10] = Half life in rat liver microsomes at 2 uM after 10 mins by LC/MS/MS analysis
[11] = Kinetic solubility of the compound at 0.1 to 0.5 mM at pH 7.6 after 15 hrs by UV/Vis spectrophotometry; format: physicochemical; conditions: buffer, read-out: Kinetic_solubility
Escherichia coli [12] = assay: (§2) Antimicrobial activity against Escherichia coli UTI89 infected in C3H/HeN mouse urinary tract infection model assessed as bacterial load reduction in bladder at 10 mg/kg, po formulated with 5% DMSO in PBS containing 1% Tween 80 administered 40 mins prior to infection measured after 3 hrs relative to control; format: functional
Escherichia coli [13] = assay: Antimicrobial activity against Escherichia coli UTI89 infected in C3H/HeN mouse urinary tract infection model assessed as bacterial load reduction in bladder at 1.25 mg/kg, po administered 40 mins prior to infection measured after 3 hrs (reference value: 6.6 log10 CFU); format: functional
[14] = AUC (0 to infinity) in C3H/HeN mouse at 0.625 mg/kg, iv; format: ADME, organism-based; design: time infinity, dose 0.625 mg/kg, route intravenous; conditions: plasma
Escherichia coli [15] = assay: as §2, with “kidney” for “bladder”; format: functional
[16] = Initial plasma concentration in C3H/HeN mouse at 0.625 mg/kg, iv; format: ADME, organism-based; design: dose 0.625 mg/kg, route intravenous
Mus musculus [17] = assay: Volume of distribution in C3H/HeN mouse at 0.625 mg/kg, iv; format: ADME, organism-based; design: dose 0.625 mg/kg, route intravenous; conditions: in vivo
Escherichia coli [18] = assay: Inhibition of adhesion of Escherichia coli UTI89 clinical isolate to human 5637 cells assessed as MAC90 after 10 mins by flow cytometry; format: functional
[19] = Total clearance in C3H/HeN mouse at 0.625 mg/kg, iv; format: ADME, organism-based; design: dose 0.625 mg/kg, route intravenous; conditions: in vivo
[20] = Cmax in urine of C3H/HeN mouse at 0.625 mg/kg, iv; format: ADME, organism-based; design: dose 0.625 mg/kg, route intravenous
Escherichia coli [21] = assay: Antimicrobial activity against Escherichia coli UTI89 infected in C3H/HeN mouse urinary tract infection model assessed as bacterial load reduction in kidney at 1.25 mg/kg, po administered 40 mins prior to infection measured after 3 hrs (reference value: 6 log10 CFU); format: functional
Mus musculus [22] = assay: Half life in C3H/HeN mouse at 0.625 mg/kg, iv; format: ADME, organism-based; design: dose 0.625 mg/kg, route intravenous; conditions: in vivo
Mus musculus [23] = assay: Total clearance in C3H/HeN mouse at 50 mg/kg, iv; format: ADME, organism-based; design: dose 50 mg/kg, route intravenous; conditions: in vivo
Mus musculus [24] = assay: Volume of distribution in C3H/HeN mouse at 50 mg/kg, iv; format: ADME, organism-based; design: dose 50 mg/kg, route intravenous; conditions: in vivo
[25] = AUC (0 to infinity) in C3H/HeN mouse at 50 mg/kg, iv; format: ADME, organism-based; design: time infinity, dose 50 mg/kg, route intravenous; conditions: plasma
[26] = Initial plasma concentration in C3H/HeN mouse at 50 mg/kg, iv; format: ADME, organism-based; design: dose 50 mg/kg, route intravenous
Mus musculus [27] = assay: Half life in C3H/HeN mouse at 50 mg/kg, iv; format: ADME, organism-based; design: dose 50 mg/kg, route intravenous; conditions: in vivo
[28] = Cmax in urine of C3H/HeN mouse at 50 mg/kg, iv; format: ADME, organism-based; design: dose 50 mg/kg, route intravenous
[29] = Binding affinity to Escherichia coli recombinant 6-His-tagged FimH CRD expressed in Escherichia coli HM125 by isothermal titration calorimetry
[30] = Kinetic solubility of the compound at 0.1 to 0.5 mM at pH 3 to 7.4 after 15 hrs by UV/Vis spectrophotometry; format: physicochemical; conditions: buffer, read-out: Kinetic_solubility
[31] = Binding affinity to Escherichia coli recombinant 6-His-tagged FimH CRD expressed in Escherichia coli HM125 after 24 hrs by competitive fluorescence polarization assay; in short: as §1
[32] = Effective permeability coefficient, log Pe after 16 hrs by PAMPA; format: ADME
[33] = Kinetic solubility of the compound at 0.1 to 0.5 mM at pH 6.61 after 15 hrs by UV/Vis spectrophotometry; format: physicochemical; conditions: buffer, read-out: Kinetic_solubility
[34] = Kinetic solubility of the compound at 0.1 to 0.5 mM at pH 6.51 after 15 hrs by UV/Vis spectrophotometry; format: physicochemical; conditions: buffer, read-out: Kinetic_solubility
[35] = Half life in rat liver microsomes at 2 uM after 10 mins by LC/MS/MS analysis in presence of NADPH; format: ADME
[36] = Lipophilicity, log P of the compound; format: physicochemical; conditions: octanol/water

SMILES | Papp B→A [1] [×10⁻⁶ cm/s] | logD at 2 h, 1 µM (physchem [2]) | Papp A→B [3] [×10⁻⁶ cm/s] | solubility kinetic at 15 h, 500 µM (physchem [6]) [µg/mL] | Kd [7] [nM] | fraction unbound [8] | Kd [9] [nM] | half-life at 10 min, 2 µM ([10]; liver microsomes) [min] | also measured
N#CNC(=O)c1ccc(-c2ccc(O[C@H]3O[C@H](CO)[C@@H](O)[C@H](O)[C@@H]3O)cc2)cc1 | 0.29 | -1.1 | 0.22 | > 150 | 8.4 | – | – | – | solubility kinetic at 15 h, 500 µM (physchem [4]): > 150 µg/mL; pKa [5]: 2.5
NC(=O)c1ccc(-c2ccc(O[C@H]3O[C@H](CO)[C@@H](O)[C@H](O)[C@@H]3O)cc2)cc1 | 0.61 | 0.5 | 0.12 | 12 (≈ 32 µM) | 2.8 | – | – | – | –
N#Cc1ccc(-c2ccc(O[C@H]3O[C@H](CO)[C@@H](O)[C@H](O)[C@@H]3O)cc2)cc1 | 13.2 | 1.4 | 2 | – | 2 | 0.01 | 2.8 | > 60 | solubility kinetic at 15 h [11]: 186 µg/mL (≈ 520 µM)
N#Cc1ccc(-c2ccc(O[C@H]3O[C@H](CO)[C@@H](O)[C@H](O)[C@@H]3O)c(Cl)c2)cc1 | 22.1 | 2.1 | 2.2 | 192 (≈ 490 µM) | < 1 | 0.11 | 1.3 | > 60 | log10cfu (Escherichia coli [12]): 2.68; log10cfu (Escherichia coli [13]): 1.78; AUC(0-inf) [14]: 70 ng·h/mL; log10cfu (Escherichia coli [15]): 1.04; C0 [16]: 0.36 µg/mL; Vz (Mus musculus [17]): 52.8 mL; Activity (Escherichia coli [18]): 0.094 µg/mL; clearance [19]: 3.63 mL/min; Cmax [20]: 10 µg/mL; log10cfu (Escherichia coli [21]): 1.07; t1/2 (Mus musculus [22]): 10.2 min
O=C(c1ccc(-c2ccc(O[C@H]3O[C@H](CO)[C@@H](O)[C@H](O)[C@@H]3O)cc2)cc1)N1CCOCC1 | 1.3 | 0.2 | 0.18 | > 250 | 3 | 0.52 | 5 | > 60 | CL (Mus musculus [23]): 49.4 mL/h; Vz (Mus musculus [24]): 28.3 mL; AUC(0-inf) [25]: 25300 ng·h/mL; C0 [26]: 110 µg/mL; t1/2 (Mus musculus [27]): 24 min; Cmax [28]: 4610 µg/mL
CCCCCCCO[C@H]1O[C@H](CO)[C@@H](O)[C@H](O)[C@@H]1O | 9.4 | – | 7 | – | 28.3 | – | – | – | Kd [29]: 28.9 nM; solubility kinetic at 15 h [30]: > 3000 µg/mL; half-life at 10 min, 2 µM ([10]; microsomes): 13 min
CS(=O)(=O)c1ccc(-c2ccc(O[C@H]3O[C@H](CO)[C@@H](O)[C@H](O)[C@@H]3O)cc2)cc1 | 1.76 | 0.4 | 0.36 | 246 (≈ 599 µM) | 1.7 | 0.01 | 3 | > 60 | –
O=C(NCCOCCOCCNC(=S)Nc1ccc2c(c1)C(=O)OC21c2ccc(O)cc2Oc2cc(O)ccc21)c1ccc(-c2ccc(O[C@H]3O[C@H](CO)[C@@H](O)[C@H](O)[C@@H]3O)c(Cl)c2)cc1 | – | – | – | – | – | – | – | – | Kd [31]: 9.9 nM
OC[C@H]1O[C@H](Oc2ccc(-c3ccc(-c4nnn[nH]4)cc3)cc2)[C@@H](O)[C@@H](O)[C@@H]1O | – | – | – | – | 5.7 | – | – | – | pKa [5]: 3.7
OC[C@H]1O[C@H](Oc2ccc(-c3cc(F)c(O)c(F)c3)cc2)[C@@H](O)[C@@H](O)[C@@H]1O | 1.9 | 1.1 | 0.4 | > 150 | 3.7 | – | – | – | pKa [5]: 6.5
O=C(O)c1ccc(-c2ccc(O[C@H]3O[C@H](CO)[C@@H](O)[C@H](O)[C@@H]3O)cc2)cc1 | – | < -1.5 | – | – | 17.9 | – | – | > 60 | CL (Mus musculus [23]): 53.1 mL/h; Vz (Mus musculus [24]): 25.2 mL; log Pe [32]: impermeable; solubility kinetic at 15 h [33]: > 3000 µg/mL; Kd [29]: 15 nM; AUC(0-inf) [25]: 23500 ng·h/mL; C0 [26]: 40 µg/mL; t1/2 (Mus musculus [27]): 19.8 min; Cmax [28]: 300 µg/mL
O=C(NCCNC(=S)Nc1ccc2c(c1)C(=O)OC21c2ccc(O)cc2Oc2cc(O)ccc21)c1ccc(-c2ccc(O[C@H]3O[C@H](CO)[C@@H](O)[C@H](O)[C@@H]3O)c(Cl)c2)cc1 | – | – | – | – | – | – | – | – | Kd [31]: 1.7 nM
COC(=O)c1ccc(-c2ccc(O[C@H]3O[C@H](CO)[C@@H](O)[C@H](O)[C@@H]3O)cc2)cc1 | – | 2.14 | 4.23 | – | 3.6 | – | – | – | solubility kinetic at 15 h [34]: 33.8 µg/mL (≈ 86.6 µM); half-life at 2 µM [35]: 1 min
CNS(=O)(=O)c1ccc(-c2ccc(O[C@H]3O[C@H](CO)[C@@H](O)[C@H](O)[C@@H]3O)cc2)cc1 | – | – | – | – | 2.7 | < 0.01 | 3.5 | > 60 | CL (Mus musculus [23]): 7.1 mL/h; Vz (Mus musculus [24]): 19.5 mL; AUC(0-inf) [25]: 175000 ng·h/mL; C0 [26]: 152 µg/mL; t1/2 (Mus musculus [27]): 114 min; Cmax [28]: 387 µg/mL
CNC(=O)c1ccc(-c2ccc(O[C@H]3O[C@H](CO)[C@@H](O)[C@H](O)[C@@H]3O)cc2)cc1 | 0.87 | 0.8 | 1.1 | 122 (≈ 313 µM) | 2.9 | – | 4.3 | – | –
OC[C@H]1O[C@H](Oc2ccc(-c3ccccc3)cc2)[C@@H](O)[C@@H](O)[C@@H]1O | 19 | 2.1 | 10 | 21 (≈ 63.2 µM) | 15.1 | 0.07 | – | – | Kd [29]: 17.7 nM; logP [36]: 2.1
